Data published in ChEMBL document CHEMBL4513216, “Probing the Open Global Health Chemical Diversity Library for Multistage-Active Starting Points for Next-Generation Antimalarials” (ACS Infect Dis, 2020).

Test: Toxicity liver stage against HepG2, at 10uM
Assay type: cell-based
Design: test concentration 10 uM, cell line HepG2-A16-CD81EGFP
Settings: human, HepG2-A16-CD81EGFP cells; read-out: INHIBITION
Summary of the method: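 Uninfected HepG2-A16-CD81EGFP cells, 3 × 10^3 per well, 1536-well, plated on prespotted compound at 10 μM final, parasite-free screening media added to match infected plates; puromycin 10 μM positive, DMSO 0.5% negative; run in parallel with 48 h PbLuc assay at 37 °C, 5% CO2; viability by CellTiter-Glo luminescence, normalized to controls.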

CSCC[C@H](NC(=O)CCn1cc(C(C)=O)c2ccccc21)C(=O)O
cytotoxicity at 10 µM: -3.91%

CC(=O)N[C@@H]1CN(C(=O)CC2CCOCC2)C[C@H]1O
cytotoxicity at 10 µM: -3.3%

C=c1ccoc1=C1NN=C(CNCC2CCCN2c2cccnn2)O1 (stereo unspecified)
cytotoxicity at 10 µM: -13.7%

CCC1CCCCCN1C(=O)c1ccc(N2CCC(O)CC2)cc1 (stereo unspecified)
cytotoxicity at 10 µM: -9.77%

O=C(Cn1cnc(-c2ccccc2)cc1=O)Nc1ccncc1
cytotoxicity at 10 µM: 3.48%

COCCN1CCCN(C(=O)c2scnc2C)CC1
cytotoxicity at 10 µM: 5.27%

Fc1cccc(Oc2nccnc2C2CCN(C3CCOCC3)CC2)c1
cytotoxicity at 10 µM: 6.62%

Cc1ncsc1CN1CC2(CCCC2)CC1=O
cytotoxicity at 10 µM: -0.369%

CC(C)[C@H]1CN(c2ccncc2)C[C@@H]1NC(=O)C1(C#N)CCOCC1
cytotoxicity at 10 µM: -9.21%

O=C(Cc1ccccc1Cl)NCC1CCN(Cc2ccsc2)CC1
cytotoxicity at 10 µM: -9.12%

Cc1ccc(S(=O)(=O)Nc2ccc(C)c(C(=O)O)c2)s1
cytotoxicity at 10 µM: -1.51%

Cc1nn(C)c2c(NCc3ccc(F)cc3)nc(C3CC3)nc12
cytotoxicity at 10 µM: 0.107%

COC1(CNC(=O)c2ccoc2)CCSC1 (stereo unspecified)
cytotoxicity at 10 µM: -10.8%

CN(C)C[C@@H]1CCC[C@@H]2CN(c3ncccn3)C[C@@H]21
cytotoxicity at 10 µM: 5.85%

Fc1ccc(Nc2ccc(C3CCN(Cc4ncc[nH]4)CC3)nc2)nc1
cytotoxicity at 10 µM: -1.85%

CC(C(=O)Nc1ncccn1)N1CCCN(c2nccs2)CC1 (stereo unspecified)
cytotoxicity at 10 µM: -2.55%

CNc1[nH]nc(N)c1NC(=O)c1ccccc1
cytotoxicity at 10 µM: 9.96%

c1ccc(Cc2noc(-c3ccc(NCC4CCCCO4)nc3)n2)cc1 (stereo unspecified)
cytotoxicity at 10 µM: 3%

CCc1ncc2c(n1)CN(Cc1nc(-c3ccsc3)no1)CC2
cytotoxicity at 10 µM: -4.99%

CCn1cc(S(=O)(=O)NC2CCCC2)cn1
cytotoxicity at 10 µM: -7.31%

CN(CCc1ccccn1)C(=O)Nc1cc(C(F)(F)F)c[nH]c1=O
cytotoxicity at 10 µM: 17.2%

CNC(=O)c1ccc(C(=O)N2CCC(Nc3cccnn3)CC2)cn1
cytotoxicity at 10 µM: -19.4%

COc1ccccc1OCCN1CCC(N2CCNC2=O)CC1
cytotoxicity at 10 µM: -3.19%

c1coc(-c2noc(CN3CCC(c4ccn[nH]4)CC3)n2)c1
cytotoxicity at 10 µM: -8.19%

CCOC(=O)CCCNc1nc(C(C)(C)C)nc2c1cnn2C
cytotoxicity at 10 µM: -0.627%

CNc1nccc(-c2cnc3sc(C)c(C)n3c2=O)n1
cytotoxicity at 10 µM: -2.78%

O[C@H]1Cc2ccccc2[C@H]1Nc1ncccc1C(F)(F)F
cytotoxicity at 10 µM: 5.95%

O=C(O)c1cc2c(nc1-c1ccoc1)CCN(CC1CCOC1)CC2 (stereo unspecified)
cytotoxicity at 10 µM: -81.9%

CS(=O)(=O)NCC1CCCN(C(=O)c2ccco2)C1 (stereo unspecified)
cytotoxicity at 10 µM: -19.3%

Cc1ccsc1C(=O)Nc1cc(Br)c(=O)n(C)c1
cytotoxicity at 10 µM: -15.1%

O=C(NCCCOCC1CCCO1)c1cccnc1N1CCCC1 (stereo unspecified)
cytotoxicity at 10 µM: 12.4%

CC(C)n1ccnc1CN1CCCN(C(=O)c2cccnc2O)CC1
cytotoxicity at 10 µM: 1.74%

Cn1nc(C(=O)NCc2ccc(OC3CCCCC3)nc2)ccc1=O
cytotoxicity at 10 µM: 21.3%

c1cncc(-c2noc(C3CN(Cc4cccs4)C3)n2)c1
cytotoxicity at 10 µM: -6.87%

NCC(=O)N1CCCC1c1n[nH]cc1-c1ccccc1F (stereo unspecified)
cytotoxicity at 10 µM: 2.37%

Cc1cc(CN(C)C(=O)NCc2cccc(N3CCCC3=O)c2)no1
cytotoxicity at 10 µM: -12.4%

CC(=O)N1C[C@H]2CCCN(c3ncc(C)cn3)[C@H]2C1
cytotoxicity at 10 µM: 9.52%

c1cn(CCn2cnnc2)c(-c2cc3n(n2)CCCNC3)n1
cytotoxicity at 10 µM: -0.309%

Cc1cccc(NC2CCN(C(=O)Nc3cc(C)on3)CC2)n1
cytotoxicity at 10 µM: -13.7%

Cc1nccc(N2CCCC(C)(C(=O)NC3CCCC3)C2)n1 (stereo unspecified)
cytotoxicity at 10 µM: -18.6%

CCN1CCOC(CNCc2ccccn2)C1 (stereo unspecified)
cytotoxicity at 10 µM: -9.09%

Fc1cccc(-c2nc(CN3CCOC(Cn4cccn4)C3)co2)c1 (stereo unspecified)
cytotoxicity at 10 µM: -5.6%

CC(Cn1cccn1)NC(=O)Nc1ccc(F)cc1 (stereo unspecified)
cytotoxicity at 10 µM: 19.7%

c1ccc(CN2CC[C@@H]3O[C@@H](COCC4CCOCC4)CC[C@@H]32)nc1
cytotoxicity at 10 µM: -1.98%

CC(C)N(C)Cc1cncc2c1CCN(C(=O)c1ccccc1F)C2
cytotoxicity at 10 µM: 2.35%

O=C(C1=CC2(CCN(CCO)CC2)c2ccccc21)N1CCCC1
cytotoxicity at 10 µM: -1.16%

Fc1ccc(C2CCCN2Cc2nc(Cc3ccccc3F)no2)cc1 (stereo unspecified)
cytotoxicity at 10 µM: -18.2%

Cc1nnc(N2CCCC(CS(N)(=O)=O)C2)c(C#N)c1C (stereo unspecified)
cytotoxicity at 10 µM: 2.86%

CC(C)C(=O)NCCCNC(=O)Nc1cc(-c2ccccc2)ns1
cytotoxicity at 10 µM: 20.3%

COCCCNC(=O)c1c[nH]c2ccc(OC)cc12
cytotoxicity at 10 µM: -4.76%

O=C1[C@@H]2CCN(Cc3ccc(F)cc3)C[C@@H]2OCCN1c1cccnc1
cytotoxicity at 10 µM: 8.82%

CN(C)c1cccc(C(=O)N2CCCSCC2CN2CCCC2)c1 (stereo unspecified)
cytotoxicity at 10 µM: 7.03%

COc1cc(OC)cc(C2CCN(CC(=O)NCC(F)(F)F)C2)c1 (stereo unspecified)
cytotoxicity at 10 µM: 2.29%

O=C(O)c1cnc(N2CC[C@H](N3CCOCC3)[C@H](CCCO)C2)c(Cl)c1
cytotoxicity at 10 µM: 4.6%

CSCCCN1C[C@@H]2CC[C@H]1CN(Cc1[nH]cnc1C)C2
cytotoxicity at 10 µM: 1.2%

CC(C)c1nn(C)c(N2CCOCC2)c1CNCc1nncn1C
cytotoxicity at 10 µM: 5.59%

Cc1cnn(CC(C)NCc2ccc(-n3cccn3)cc2)c1 (stereo unspecified)
cytotoxicity at 10 µM: 1.44%

CCn1cc(NC(=O)c2c(C)nn(C)c2C)c(C(N)=O)n1
cytotoxicity at 10 µM: 0.946%

c1ccc(CN2CCC(Nc3ncnc4c3CCNCC4)C2)cc1 (stereo unspecified)
cytotoxicity at 10 µM: 8.03%

CC(Oc1ccc(F)c(F)c1)C(=O)N(CC(N)=O)C1CCCC1 (stereo unspecified)
cytotoxicity at 10 µM: -0.146%

c1ccc(O[C@@H]2CO[C@@]3(CCCN(CC4CCOCC4)C3)C2)nc1
cytotoxicity at 10 µM: -82.6%

Cc1cnn(CC2CN(Cc3nnc(C4CC4)n3C)CCO2)c1 (stereo unspecified)
cytotoxicity at 10 µM: -2.72%

N[C@@H]1c2ccccc2C2(CCN(c3cc(C(F)(F)F)ccn3)CC2)[C@H]1O
cytotoxicity at 10 µM: 0.106%

COCCN1CCC(C(=O)c2cc(F)ccc2F)CC1
cytotoxicity at 10 µM: -9.47%

Cn1cc(CN2CC3(CCN(Cc4ccsc4)C3)C2)cn1
cytotoxicity at 10 µM: -0.182%

Cc1nccn1CC1CCCN(S(=O)(=O)c2cnn(C)c2)C1 (stereo unspecified)
cytotoxicity at 10 µM: 8.58%

COc1ccccc1C(=O)Nc1cc(CC(C)C)nn1C
cytotoxicity at 10 µM: -12.5%

Cc1nc(C2CCCN2Cc2cc(Cl)c3c(c2)OCO3)no1 (stereo unspecified)
cytotoxicity at 10 µM: 7.51%

CN(C)C[C@]12COC[C@H]1CN(Cc1ccccn1)C2
cytotoxicity at 10 µM: 5.89%

CN(C)Cc1ccnc(C2CN(Cc3nccs3)CCO2)n1 (stereo unspecified)
cytotoxicity at 10 µM: -2.61%

Cc1ccc(CN(C)C(C(=O)O)c2ccc3c(c2)OCO3)o1 (stereo unspecified)
cytotoxicity at 10 µM: 6.35%

CN(Cc1n[nH]c(=O)n1CCc1ccccc1F)S(C)(=O)=O
cytotoxicity at 10 µM: -1.78%

COc1ccc(CCCC(=O)N2C[C@H](C3CC3)[C@@H](N(C)C)C2)cc1
cytotoxicity at 10 µM: 0.624%

CCOCc1nc2c(c(N3CC=CC3)n1)CCN(Cc1ccco1)CC2
cytotoxicity at 10 µM: -3.81%

Cc1ccc(C(=O)NC2CCN(C(=O)Nc3ccccn3)CC2)s1
cytotoxicity at 10 µM: -4.54%

CCOc1ccc(CN(CCOC)C(=O)c2ccncc2Cl)cc1
cytotoxicity at 10 µM: 5.82%

CN(C)c1nc2c(c(=O)[nH]1)CCN(C(=O)c1c[nH]c(=O)c(Cl)c1)C2
cytotoxicity at 10 µM: 6.32%

CC(=O)N1CCC(CCc2ccnc(Nc3ccccn3)c2)CC1
cytotoxicity at 10 µM: 5.57%

CC(C)n1cnnc1CN(C)C1CCCNC1 (stereo unspecified)
cytotoxicity at 10 µM: 6.9%

CC(C)SCc1cccc(NC2CCN(C)C2=O)c1 (stereo unspecified)
cytotoxicity at 10 µM: 1.26%

CN(C)C(=O)C1CN(Cc2cscn2)CCN(S(C)(=O)=O)C1 (stereo unspecified)
cytotoxicity at 10 µM: -6.46%

Cc1oc(-c2ccccc2)nc1CC(=O)NC1=NCCS1
cytotoxicity at 10 µM: 0.898%

COCCNC(=O)Cn1c(-c2cccc(F)c2)nc(C)c(CCO)c1=O
cytotoxicity at 10 µM: -2.37%

CCOCCN1CCCC(c2cc(C(N)=O)[nH]n2)C1 (stereo unspecified)
cytotoxicity at 10 µM: 3.78%

CC(Cn1cccn1)NC(=O)Nc1ccc(N2CCCC2)nc1 (stereo unspecified)
cytotoxicity at 10 µM: -0.708%

O=c1[nH]nc(-c2cccs2)c2sc(N3CCOCC3)nc12
cytotoxicity at 10 µM: 9.28%

COCC(=O)NCc1nn(CCN2CCCC2)c(=O)c2ccccc12
cytotoxicity at 10 µM: -18.9%

COCCC(=O)N1CC[C@@H](N(C)C)[C@@H]1Cc1ccccc1
cytotoxicity at 10 µM: -5.05%

Cc1cnc(-c2nc(C3CCCN(Cc4ccccc4C)C3)no2)cn1 (stereo unspecified)
cytotoxicity at 10 µM: -2.33%

COc1ccccc1C1CC(=O)Nc2nc(N3CCCCC3)sc21 (stereo unspecified)
cytotoxicity at 10 µM: 11.5%

O=C(C1CC1)N1CC[C@H](c2nc3ccccc3o2)C1
cytotoxicity at 10 µM: -4.07%

CCOCC1CN(Cc2csc(C)n2)Cc2nccn2C1 (stereo unspecified)
cytotoxicity at 10 µM: 5.98%

O=S(=O)(c1ccc(F)c(F)c1)N1CCCC(c2nccs2)C1 (stereo unspecified)
cytotoxicity at 10 µM: -0.523%

CC1=N[C@@]2(CC[C@@H]3CN(C(=O)NCC(C)C)C[C@@H]32)C(=O)N1C
cytotoxicity at 10 µM: 5.01%

C[C@@H]1CN(C(=O)c2ccc(C#N)nc2)C[C@@]1(O)C1CC1
cytotoxicity at 10 µM: -28.8%

CNC(=O)[C@@H](c1ccccc1F)N1CCC[C@H]1C(=O)NC1CCOCC1
cytotoxicity at 10 µM: -3.73%

Cn1c(CN2CCOC(c3nc(C(C)(C)C)n[nH]3)C2)nnc1C1CC1 (stereo unspecified)
cytotoxicity at 10 µM: 5.37%

CCN1CCC2(C1)CN(S(=O)(=O)c1cn(C)cn1)C2
cytotoxicity at 10 µM: -109%

CN(C)S(=O)(=O)c1ccc(CN2CCCC2c2ccc[nH]2)o1 (stereo unspecified)
cytotoxicity at 10 µM: -4.03%

COc1ccc(CN(CCC#N)CCN2CCOCC2)cc1OC
cytotoxicity at 10 µM: -5.79%

Cc1csc(N2CCCN(C(=O)C3(C#N)CCCC3)CC2)n1
cytotoxicity at 10 µM: -1.01%

CNc1cc(C2CN(CC(=O)N(C)C)CCO2)nc(C)n1 (stereo unspecified)
cytotoxicity at 10 µM: -14.4%

O=C(CCc1cc(O)no1)N1CCCC(COc2ccccc2F)C1 (stereo unspecified)
cytotoxicity at 10 µM: 0.296%

CC(C)N(C)Cc1cnc2n1CCN(S(=O)(=O)c1ccccc1)C2
cytotoxicity at 10 µM: -1.72%

NC(=O)N1CCCC1COC(=O)c1ccc(F)cc1Br (stereo unspecified)
cytotoxicity at 10 µM: 0.616%

CN1N=C(C(=O)N2CCN(c3ncccc3Cl)CC2)CCC1=O
cytotoxicity at 10 µM: 0.0793%

CC(O)c1cn(Cc2ccc(Cl)cc2)nn1 (stereo unspecified)
cytotoxicity at 10 µM: 8.75%

CC(CCS(C)(=O)=O)NC(=O)NCc1ccc2ccccc2c1 (stereo unspecified)
cytotoxicity at 10 µM: -137%

CCc1nnc(C(C)N2CCCN(C(=O)OCC(C)C)CC2)o1 (stereo unspecified)
cytotoxicity at 10 µM: 4.96%

Cn1nc(CN2CCCCC2)c2c1CN(C(=O)c1ccoc1)C2
cytotoxicity at 10 µM: 2.83%

O=C1N(Cc2cccc(F)c2)CCC12CCCN(c1ncc(F)cn1)C2 (stereo unspecified)
cytotoxicity at 10 µM: 0.797%
